Source: ChEMBL document CHEMBL4610125, “Evaluation of Manassantin A Tetrahydrofuran Core Region Analogues and Cooperative Therapeutic Effects with EGFR Inhibition” (J Med Chem, 2020)
Active and inactive are the calls of the source. No cut-off for these calls is given here.

Legend:
HEK-293T = test: Inhibition of HIF1 transactivation activity in HEK293T cells transfected with pGL3-5HRE-VEGF-luciferase at 0.01 to 1 uM incubated for 24 hrs under hypoxia condition by luciferase reporter gene assay; type: cell-based; conditions: Homo sapiens
Method in brief: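 HEK-293T cells were seeded at 5 × 10³/well, left 24 h, then co-transfected with a 5×HRE (human VEGF promoter) firefly luciferase plasmid and a pRL-SV40 Renilla plasmid. Cells were exposed to hypoxia (1% O₂) with serially diluted compound (0, 0.01, 0.1, 1 μM) for 24 h, with 10 μM 17-AAG as reference. Dual-Glo readout, with firefly normalized to Renilla. Three independent experiments.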

[1] = test system: Lewis lung carcinoma cell line; test: Antitumor activity against mouse LLC cells allografted in C57BL/6J mouse assessed as reduction tumor weight at 5 mg/kg, ip dosed every 3 days for 17 days starting from 2 days after inoculation relative to control; type: functional, organism-based
Method in brief: (§1)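 Male C57BL/6 mice, 5−6 weeks old, were given LLC cells (2 × 10⁵ in 200 μL serum-free medium) s.c. into the dorsal flanks on Day 0. From day 2, groups of n = 5 received 5 mg/kg i.p. […]. Tumor size was measured three times a week and tumor weight at sacrifice. Statistics were versus the vehicle control.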

[2] = test system: Lewis lung carcinoma cell line; test: animal or person; type: functional; conditions: Mus musculus, ip, read-out: TGI
[3] = test system: Lewis lung carcinoma cell line; test: Antitumor activity against mouse LLC cells allografted in C57BL/6J mouse assessed as inhibition of tumor growth at 5 mg/kg, ip dosed every 3 days for 17 days starting from 2 days after inoculation and co-treated with 5 mg/kg, ip EGFR inhibitor gefitinib relative to control; type: functional; conditions: read-out: TGI; method in brief: as §1
[4] = test system: Lewis lung carcinoma cell line; test: Antitumor activity against mouse LLC cells allografted in C57BL/6J mouse assessed as reduction of tumor weight at 5 mg/kg, ip dosed every 3 days for 17 days starting from 2 days after inoculation and co-treated with 5 mg/kg, ip EGFR inhibitor gefitinib relative to control; type: functional, organism-based; method in brief: as §1
[5] = Toxicity in C57BL/6J mouse allografted with mouse LLC cells assessed as effect on body weight at 5 mg/kg, ip dosed every 3 days for 17 days starting from 2 days after inoculation; type: organism-based, Lewis lung carcinoma; conditions: in vivo; method in brief: as §1
[6] = Toxicity in C57BL/6J mouse allografted with mouse LLC cells assessed as effect on body weight at 5 mg/kg, ip dosed every 3 days for 17 days starting from 2 days after inoculation and co-treated with 5 mg/kg, ip EGFR inhibitor gefitinib; type: organism-based, Lewis lung carcinoma; conditions: in vivo; method in brief: as §1

SMILES | inhibition (HEK-293T) | also measured
COc1ccc(C(=O)[C@@H](C)Oc2ccc(-c3cccc(-c4ccc(O[C@H](C)C(=O)c5ccc(OC)c(OC)c5)c(OC)c4)n3)cc2OC)cc1OC | inactive | 
C=CCN1[C@H](c2ccc(O[C@H](C)C(=O)c3ccc(OC)c(OC)c3)c(OC)c2)CC[C@H]1c1ccc(O[C@H](C)C(=O)c2ccc(OC)c(OC)c2)c(OC)c1 | inactive | 
COc1ccc(C(=O)[C@@H](C)Oc2ccc(CC3(Cc4ccc(O[C@H](C)C(=O)c5ccc(OC)c(OC)c5)c(OC)c4)SCCCS3)cc2OC)cc1OC | inactive | 
COc1ccc(C(=O)[C@@H](C)Oc2ccc(C3=C(c4ccc(O[C@H](C)C(=O)c5ccc(OC)c(OC)c5)c(OC)c4)CCC3)cc2OC)cc1OC | inactive | 
COc1cc2ncnc(Nc3ccc(F)c(Cl)c3)c2cc1OCCCN1CCOCC1 |  | Activity [1]: Active
COc1ccc(C(=O)[C@@H](C)Oc2ccc([C@@H]3CC[C@@H](c4ccc(O[C@H](C)C(=O)c5ccc(OC)c(OC)c5)c(OC)c4)O3)cc2OC)cc1OC | Dose-dependent effect | 
COc1ccc([C@@H](O)[C@@H](C)Oc2ccc([C@H]3O[C@H](c4ccc(O[C@H](C)[C@H](O)c5ccc(OC)c(OC)c5)c(OC)c4)[C@H](C)[C@H]3C)cc2OC)cc1OC | Active | inhibition in vivo at 5 mg/kg [2]: 30%; inhibition in vivo at 5 mg/kg [3]: 80%; Activity [1]: Active; Activity [4]: Active; Activity [5]: Non-Toxic; Activity [6]: Non-Toxic
COc1ccc(C(=O)[C@@H](C)Oc2ccc([C@@H]3C[C@@H](C)[C@@H](c4ccc(O[C@H](C)C(=O)c5ccc(OC)c(OC)c5)c(OC)c4)O3)cc2OC)cc1OC | Dose-dependent effect | 
COc1ccc(C(=O)[C@@H](C)Oc2ccc([C@@H]3CCC[C@H](c4ccc(O[C@H](C)C(=O)c5ccc(OC)c(OC)c5)c(OC)c4)O3)cc2OC)cc1OC | inactive | 
COc1ccc(C(=O)[C@H](C)Oc2ccc(/C=C/c3ccc(O[C@H](C)C(=O)c4ccc(OC)c(OC)c4)c(OC)c3)cc2OC)cc1OC | inactive | 
COc1ccc(C(=O)[C@@H](C)Oc2ccc(-c3cccc(-c4ccc(O[C@H](C)C(=O)c5ccc(OC)c(OC)c5)c(OC)c4)c3)cc2OC)cc1OC | inactive | 
COc1ccc(C(=O)[C@@H](C)Oc2ccc([C@@H]3CC[C@@H](c4ccc(O[C@H](C)C(=O)c5ccc(OC)c(OC)c5)c(OC)c4)N3)cc2OC)cc1OC | Dose-dependent effect | 
